A word on the IC90: it is the concentration needed for an effect of 90%. As usually defined, the Ki is the equilibrium dissociation constant of an inhibitor or competing ligand from its target.

This is an account of results in ChEMBL document CHEMBL1129454, “HIV protease inhibitory bis-benzamide cyclic ureas: a quantitative structure-activity relationship analysis” (J Med Chem, 1996).

Structures are written as SMILES. Calls of active or inactive are those of the source. The rule behind the calls is not given here.

The test system of one assay is T-cell. Description: The concentration of the antiviral compound required to inhibit HIV RNA synthesis by 90%. viral RNA was quantified by sandwich hybridization assay; not active. In kind it is functional, cell-based. The method in brief: (§1)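 Susceptible T-cell lines grown in individual microtiter wells were infected with HIV. Cell-associated viral RNA was measured by RNA hybridization 3 days after infection. […] Assay SD was <±37%. Cytotoxicity was scored separately by tetrazolium dye metabolism, because RNA assay results are valid only at non-cytotoxic doses.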

The target of assay [1] is T1, Human immunodeficiency virus type 1 protease (Human immunodeficiency virus 1, UniProt Q72874). Put plainly: Binding affinity was evaluated with recombinant single chain dimeric HIV protease enzyme with a fluorescent substrate; not active. The method in brief: (§2)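 Cleavage products were separated by anion-exchange HPLC and the product quantified by fluorescence. Each compound was assayed at least twice and the mean reported; assay SD <±40%.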

Assay [2] concerns the target T1, Human immunodeficiency virus type 1 protease. Description: Binding affinity was evaluated on HIV Protease enzyme; not active. The method in brief:
as §2

The target is the same in assay [3]. Description: Inhibitory activity against HIV-1 protease. The procedure, abridged:
as §2

For assay [4], the system named is Human immunodeficiency virus 1. Put plainly: The concentration required to inhibit HIV-1 RNA synthesis by 90%. Viral RNA quantified by a sandwich hybridization assay. The assay is classed as functional. The conditions noted are these: Human immunodeficiency virus 1. The method in brief:
as §1

Assay [5] addresses T1, Human immunodeficiency virus type 1 protease. Put plainly: Binding affinity for HIV-1 protease. The procedure, abridged: as §2

Consider `COC(=O)c1cccc(CN2C(=O)N(Cc3cccc(C(=O)OC)c3)[C@H](Cc3ccccc3)[C@@H]3OC(C)(C)O[C@H]3[C@H]2Cc2ccccc2)c1`, for which, in the assay with T-cell, the IC90 entry was “inactive”. Also, the Ki entry in assay [1] and in assay [2] was “Not Active” in each case.
Regarding `CC1(C)O[C@@H]2[C@@H](O1)[C@@H](Cc1ccccc1)N(Cc1cccc(C(=O)O)c1)C(=O)N(Cc1cccc(C(=O)O)c1)[C@@H]2Cc1ccccc1`, the IC90 result with T-cell was “inactive”. Further, the Ki entry in assay [1] and in assay [2] was “Not Active” throughout.
On to `CC1(C)O[C@@H]2[C@@H](O1)[C@@H](Cc1ccccc1)N(Cc1cccc(C#N)c1)C(=O)N(Cc1cccc(C#N)c1)[C@@H]2Cc1ccccc1`, for which, in the assay with T-cell, the IC90 entry is “inactive”. The Ki result in assay [1] and in assay [2] was “Not Active” throughout.
Turning to `CCCCNC(=O)c1cccc(CN2C(=O)N(Cc3cccc(C(=O)NCCCC)c3)[C@H](Cc3ccccc3)[C@H](O)[C@@H](O)[C@H]2Cc2ccccc2)c1`, the inhibitory constant (Ki) in assay [3] and in assay [5] was 0.424 nM each time. In addition, the IC90 in assay [4] was determined as 255 nM.
`CC(C)(C)NC(=O)c1cccc(CN2C(=O)N(Cc3cccc(C(=O)NC(C)(C)C)c3)[C@H](Cc3ccccc3)[C@H](O)[C@@H](O)[C@H]2Cc2ccccc2)c1`: the results for the Ki in assay [3] and in assay [5] were 2.4 nM and 2.6 nM, respectively. This molecule gave an IC90 in assay [4] of 717 nM.
The matching figures for `CCCNC(=O)c1cccc(CN2C(=O)N(Cc3cccc(C(=O)NCCC)c3)[C@H](Cc3ccccc3)[C@H](O)[C@@H](O)[C@H]2Cc2ccccc2)c1`: 0.359 nM, 0.28 nM and 259 nM.
In the same order, the values of `CONC(=O)c1cccc(CN2C(=O)N(Cc3cccc(C(=O)NOC)c3)[C@H](Cc3ccccc3)[C@H](O)[C@@H](O)[C@H]2Cc2ccccc2)c1` are 0.045 nM, 0.08 nM and 214 nM.
